Screening results: PubChem BioAssay, several laboratories
Diaph act CS: diaphorase activation or chemical reduction counter-screen. Diaphorase/resazurin coupled assay, resorufin fluorescence, 16 min; hits give high values; 1 = vehicle wells, 0 = NADH-free wells. activation factor at 20 µM. actives 0.005% (n = 190,000). AID 1229;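 active = diaphorase activity raised at least twofold by the compound at 20 µM; inactive = activation factor below 2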
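Material: Clostridium kluyveri diaphorase, purified enzyme; Quantity: enzyme 0.07 U/mL final; Medium: HEPES pH 7.4 buffer with MgCl2 and Tween 20; Dosing: single compound dose of 20 µM, 1% DMSO final; Schedule: 16 min reaction at room temperature; Measured by: red resorufin fluorescence at 544/590 nm excitation/emission.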
Avidin bead fluor: avidin bead compound fluorescence profile; Avidin beads, compound fluorescence 488/530 nm, flow cytometry; hits give high values; fluorescence (KMESF) at 10 µM; actives 0.38% (n = 220,000); AID 1775; in the data active = fluorescence above about 47
PMI activator: activators of human phosphomannose isomerase | actives 0.005% (n = 190,000) | purified human PMI, coupled resazurin fluorescence, 20 min; hits give high values; 1 = vehicle control, 0 substrate-free wells | activation factor at 20 µM | P34949;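 active = activation factor of 2 or more at 20 µM, relative to plate controls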
GSH bead fluor: compound fluoresces at 488/530 nm on GSH beads; GSH beads flow cytometry, compound fluorescence 488/530 nm; hits give high values; fluorescence (KMESF) at 10 µM; actives 0.25% (n = 190,000); in the data active = fluorescence above about 89;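 note: glutathione beads carrying GST-tagged Bcl family fusion proteins plus one bare bead set; values are compound well signal with DMSO vehicle wells as background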
PMI act hi M6P: increases human PMI activity with near-saturating mannose 6-phosphate | AID 1216 | actives 0.34% (n = 190,000) | P34949 | activation factor at 20 µM | coupled PMI enzyme assay, resazurin fluorescence, 20 min; hits give high values; 1 = untreated enzyme, 0 = substrate-free blank;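 active = activation factor of 2 or more at 20 µM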
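Test system: Human PMI in coupled enzyme assay | Input: 15 ng/mL PMI | Medium: HEPES-buffered pH 7.4 with magnesium and detergent | Compound: One concentration, 20 µM, in 1% DMSO | Incubation: Enzyme reaction with compound 20 min at room temperature | Detection: Diaphorase-driven resazurin-to-resorufin fluorescence, excitation 544, emission 590 nm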
NCF1 inh: blocks human p47phox regulatory protein of NADPH oxidases; p47phox/p22phox peptide binding, fluorescence polarization, 2 h; inhibition, % at 24.7 µM; actives 0.53% (n = 220,000);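 active = inhibition above about 30%, limit read from the data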;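 note: 0% = p47phox with labelled peptide and 100% = labelled peptide alone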
Target sequence (P14598 whole entry, looked up): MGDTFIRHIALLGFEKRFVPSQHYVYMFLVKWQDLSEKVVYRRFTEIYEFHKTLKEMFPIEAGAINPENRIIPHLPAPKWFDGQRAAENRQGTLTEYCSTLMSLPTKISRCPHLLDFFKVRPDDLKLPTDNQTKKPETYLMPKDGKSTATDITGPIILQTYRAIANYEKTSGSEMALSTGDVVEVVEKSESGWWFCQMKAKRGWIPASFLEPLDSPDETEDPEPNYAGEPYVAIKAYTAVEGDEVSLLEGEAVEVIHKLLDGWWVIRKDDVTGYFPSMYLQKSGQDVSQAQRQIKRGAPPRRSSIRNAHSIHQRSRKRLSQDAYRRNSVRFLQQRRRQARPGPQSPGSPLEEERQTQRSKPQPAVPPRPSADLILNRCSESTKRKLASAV
* hit, by the source's call; . = not tested or not shown; + = active, no number; ! = not active in a repeat. An excerpt weighted towards active compounds, which were near 1.4% of everything screened.

SMILES	Diaph act CS	Avidin bead fluor	PMI activator	GSH bead fluor	PMI act hi M6P	NCF1 inh
CCC(=O)N1CC2(CC(c3cccc([N+](=O)[O-])c3)=NO2)C[C@H]1C(=O)NCC(N)=O (some centres undefined)	0.9	14	1.1	16	1	35.2*
COC(=O)C(NNc1ccc(F)cc1)(NC(=O)c1ccccc1)C(F)(F)F (centres undefined)	0.9	17	1.7	9	2.9*	-4.2
Cc1ccc(-n2cc(-c3ccccc3)c3c(NN4CCOCC4)ncnc32)cc1	0.9	13	1.1	6	1	94.4*
CCCCCc1cc(=O)oc2c(C(CCN3CCCC(C)C3)c3ccc4c(c3)OCO4)c(OC)cc(OC)c12 (centres undefined)	.	15	.	.	.	32.9*
CCC1CCCCN1C(=O)Cn1c(=O)n(CCC(=O)NCc2ccco2)c(=O)c2sccc21 (centres undefined)	0.8	28	0.9	23	0.9	-6.1
Cc1ccc(Cl)cc1NC(=O)COC(=O)C1CC1	0.9	16	1	12	1	3.0
CCc1ccc[n+](-c2nc3ccccc3nc2C(=C=[N-])C#N)c1	.	7	.	.	.	-21.8
O=C(O/N=C1\CCS(=O)(=O)c2sccc21)c1ccccc1	1	51*	1	16	1	2.0
Cc1cc(C)c[n+](-c2nc3ccccc3nc2C(=C=[N-])C#N)c1	0.9	24	1.1	238*!	1	-28.0
CCNC(=O)Cn1c(=O)c(=O)n(Cc2ccccc2)c2ccc(Cl)cc21	1.1	57*	1	15	1.1	-5.9
NC(=O)c1ccccc1NC(=O)Nc1cccc2ccccc12	0.9	11	1	14	0.8	-8.4
COc1ccc(N2C(=O)c3ccccc3NC2(C)C)cc1	1	6	1.1	8	1.1	0.4
O=c1cc(C(F)F)oc2c1ccc1ccccc12	1.1	30	1	22	1	-6.5
COc1ccccc1CCNC(=O)c1cc(-c2ccccn2)nc2ccc(Br)cc12	1.3	9	1.1	16	1.1	-18.1
COc1ccccc1/C=C/C(=O)NCC(=O)N/N=C/c1cc(Br)ccc1OC	0.8	7	1.1	17	1.2	-7.4
NC(=O)CC1SC(N)=NC1=O (centres undefined)	1	18	1.1	10	1.1	-6.5
CCn1c(SCC(=O)N2CC(=O)Nc3ccccc32)nnc1-c1ccoc1C	0.9	7	1	260*	1	-5.4
CN1C(=O)c2ccccc2Sc2ccc(NC(=O)NC3CC3)cc21	0.9	92*	1	20	1	-20.8
CCc1c(C)sc(NC(=O)OC)c1C(N)=O	0.8	12	0.9	25	1	-7.2
O=C(COc1ncnc2scc(-c3ccccc3)c12)NC1CCCc2ccccc21 (centres undefined)	0.8	5	0.9	12	1	-13.4
O=S(=O)(c1ccc(-c2ccon2)s1)N1CCOCC1	.	6	.	.	.	-8.2
Cc1ccc(/C=C/C(=O)Nc2ccc(S(=O)(=O)Nc3ncccn3)cc2)cc1	0.9	17	1	11	0.8	-3.0
CC(C)=CC(=O)OCC(=O)Nc1cc(C)ccc1C	0.9	11	0.9	15	1	6.9
COC(=O)N/N=C\C=C\c1ccc2c(c1)OCO2	0.9	22	1	17	1	-10.6
CCS(=O)(=O)N1CCC(NC(C)=O)(c2ccccc2)CC1	0.9	13	1	10	1	1.9
SMILES	Diaph act CS	Avidin bead fluor	PMI activator	GSH bead fluor	PMI act hi M6P	NCF1 inh
COc1cc(S(=O)(=O)N(Cc2ccccc2)CC2CCCO2)ccc1-n1cnnn1 (centres undefined)	0.8	5	1	27	1	-26.7
CCC1(CC)C(=O)N(C)C(=O)NC1=Nc1ccccc1	1	9	1.1	273*	1.1	-7.0
Cc1cc(N)ccc1N1CCCC1	0.9	1	0.6	0	0.7	97.0*
O=C(N/N=C/c1oc(O)c2ccccc12)c1ccccc1	1	11	1.8	8	2.4*	8.5
O=c1c2c(C(F)(F)F)cc(C(F)(F)F)nc2[nH]n1-c1ccccc1	0.9	5	1.1	89*	1	-4.1
CC(C)(C)NC(=O)COc1ccc(CNn2nnnc2N)cc1	0.9	8	1	10	0.9	55.9*
O=C(Nc1ccccc1N1CCCC1)c1ccc(Br)o1	1	9	1.6	28	2.1*	-0.1
COc1ccc(S(=O)(=O)N2CCC(C(=O)NCCc3ccc4c(c3)OCO4)CC2)cc1	0.9	13	1.1	24	1.1	42.0*
C=CCC1(/C=N/O)CCOC(C)(C)C1 (centres undefined)	.	7	.	.	.	63.6*
CCOC(=O)Cc1csc(NC(=O)NC2(C(F)(F)F)Oc3ccc(Cl)cc3O2)n1 (centres undefined)	0.6	6	0.5	251*	0.5	-3.4
COc1ccc(CCn2c(SCC(=O)Nc3cc(C)on3)nc3ccsc3c2=O)cc1OC	1	35	0.9	12	0.9	48.5*
NC(=O)CSc1nnc(-c2ccc3c(c2)OCO3)o1	1	9	1	19	1	-2.1
CC(C)C(=O)N1CCc2cc(-c3csc(N)n3)ccc21	0.9	27	1.7	18	2.1*	-13.6
CS(=O)(=O)N(CC(=O)NCCSCc1ccccc1)c1ccccc1	0.9	10	1	9	1	3.9
CC(N1CCOC1=O)S(=O)(=O)c1ccccc1 (centres undefined)	0.9	7	1.6	37	2*	-10.8
CCCCOCCCNC(=O)COc1ccccc1	0.9	8	1	8	1	-2.5
COc1ccc(S(=O)(=O)NCCSCc2cccc(C)c2)cc1Br	0.8	17	0.9	11	0.9	-7.2
Cc1ccc(Cl)cc1NC(=O)COC(=O)CC1CC2CCC1C2 (centres undefined)	0.9	9	1	262*	1	0.2
C=CCn1cc(/C=N/NC(=O)COc2cccc3cccnc23)c2ccccc21	1	12	1.2	12	1.3	47.4*
CCOC(=O)C1CCCN(C(=O)COC(=O)C2=COCCO2)C1 (centres undefined)	0.8	71*	0.9	12	0.9	-1.2
CCCC(=O)Nc1ccc(C(=O)Nc2nnc(COCC)s2)cc1	1	5	1.1	19	1.1	0.7
COc1ccccc1NC(C)=O	0.8	4	0.9	251*	0.9	1.9
Cc1cc(C)nc(NC(=O)CSc2nc3ccccc3o2)n1	1	8	1	46	1	42.5*
COc1cc2nc(CN3CCN(C(c4ccccc4)c4ccccc4)CC3)[nH]c(=O)c2cc1OC	.	7	.	.	.	63.0*
COc1ccc(-c2ccc(C#N)c(SCC(=O)Nc3sc4c(c3C#N)CCC4)n2)cc1OC	1	10	1	4	1	34.2*
